Series [1] concerns Quadruplex DNA. Kind of series: Stabilization of fluorescently labelled G4-quadruplex Bom17 DNA (unknown origin) assessed as increase in thermal stability of DNA structure at 5 uM by FRET melting assay. It is filed as nucleic-acid assay. The essentials: (§1)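 0.2 μM FAM/TAMRA dual-labelled oligonucleotide, prefolded in 10 mM lithium cacodylate pH 7.4, 10 mM KCl, 90 mM LiCl (95 °C 10 min, then ≥1 h cold). Ligand added and sample heated from 10 to 95 °C; donor emission at 516 nm (excitation 492 nm) normalized. Tm taken at 0.5 normalized emission; ΔTm is Tm with ligand minus Tm without ligand. Duplicate wells.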

The test system of series [2] is Quadruplex DNA. Nature of the series: Stabilization of fluorescently labelled c-Myc G4-quadruplex Pu22 DNA (unknown origin) assessed as increase in thermal stability of DNA structure at 5 uM in presence of double stranded competitor DNA ds26 by FRET melting assay. It is filed as nucleic-acid assay. The essentials: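 Competition melting: 0.2 μM labelled Pu22 in 10 mM lithium cacodylate pH 7.4, 2 mM KCl, 98 mM LiCl, with ligand plus 0–100 equivalents of ds26 duplex competitor. Heated 10–95 °C; FAM emission normalized. Tm taken at 0.5 normalized emission; ΔTm is Tm with ligand minus Tm without ligand. SD of at least six independent experiments.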

The subject of series [3] is Quadruplex DNA. Nature of the series: Stabilization of fluorescently labelled G4-quadruplex Tba DNA (unknown origin) assessed as increase in thermal stability of DNA structure at 5 uM by FRET melting assay. It is filed as nucleic-acid assay. The essentials:
as §1

Series [4] has as its system Quadruplex DNA. Kind of series: Stabilization of fluorescently labelled G4-quadruplex 21G DNA (unknown origin) assessed as increase in thermal stability of DNA structure at 5 uM by FRET melting assay. It counts as nucleic-acid assay. In a few lines:
as §1

In series [5] the test system is Quadruplex DNA. Kind of series: Binding affinity to c-Myc G4-quadruplex Pu22 DNA (unknown origin) at 0.7 equivalent by NMR titration analysis. It is filed as nucleic-acid assay. The settings on record: dose 0.7 equiv. The essentials:
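Pu22 folded at 100 μM in 10 mM potassium phosphate pH 7.4, 35 mM KCl (95 °C 10 min, cooled overnight). 10% D2O added, giving 90 μM DNA. Compound added stepwise in increasing equivalents. 1D 1H spectra with excitation sculpting, 256 scans, 298 K, 850 MHz.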

The nature of series [6]: Solubility of the compound at pH 7.4. It is filed as physicochemical. Particulars: buffer.
For series [7], the system named is dsDNA. Kind of series: Binding affinity to 5'-Cy5-labelled double stranded DNA ds26 (unknown origin) by microscale thermophoresis analysis. It counts as nucleic-acid assay. In a few lines:
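Cy5-labelled DNA held at 25 nM, folded in 10 mM phosphate, 100 mM KCl, pH 7.4 (95 °C 5 min, cooled to room temperature). Ligand in 16 1:3 dilutions in 10 mM phosphate pH 7.4, 100 mM KCl, 0.05% Tween20. Capillary fluorescence read at 20% LED power; change in fluorescence versus ligand concentration fitted by nonlinear equation for binding constant.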

In series [8] the test system is Quadruplex DNA. Kind of series: Stabilization of G4-quadruplex DNA in human HeLa cells assessed as increase in BG4-positive cell nuclei at 20 uM incubated for 24 hrs by immunofluorescence microscopy. It is filed as functional, cell-based. The essentials: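 HeLa cells (60,000 on coverslips) treated 24 h. Cells fixed in 2% paraformaldehyde, permeabilized in 0.1% Triton X-100, blocked in 2% milk. Stained with BG4–FLAG (1/3000), rabbit anti-FLAG, then Alexa594 anti-rabbit, each 1 h at 37 °C; nuclei stained with DAPI. BG4 foci per nucleus counted, 90–166 cells per condition. Welch-corrected t tests on ln-transformed data; mean ± 2SD shown.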

Series [9] deals with Quadruplex DNA. Kind of series: Binding affinity to c-Myc G4-quadruplex Pu22 DNA (unknown origin) assessed as change in entropy by isothermal titration calorimetry. It counts as nucleic-acid assay. The essentials: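 Reverse titration: cell holds 20 μM ligand, syringe 120 μM prefolded G4 DNA, 20 injections in 10 mM potassium phosphate, 100 mM KCl, pH 7.4, at 19 °C. First injection 0.5 μL, then 2 μL, 120 s spacing, 1000 rpm, high-feedback mode. Data fitted to one-site binding model.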
In general terms: Isothermal titration calorimetry measures the heat released or taken up as one component is titrated into another.

For series [10], the system named is Quadruplex DNA. Kind of series: Stabilization of fluorescently labelled G4-quadruplex c-KIT2 DNA (unknown origin) assessed as increase in thermal stability of DNA structure at 5 uM by FRET melting assay. It counts as nucleic-acid assay. In a few lines:
as §1

Series [11] has as its system Quadruplex DNA. Nature of the series: Stabilization of fluorescently labelled G4-quadruplex Bcl2 DNA (unknown origin) assessed as increase in thermal stability of DNA structure at 5 uM by FRET melting assay. It counts as nucleic-acid assay. The essentials: as §1
Series [12] has as its system Quadruplex DNA. Kind of series: Stabilization of fluorescently labelled G4-quadruplex 25Ceb DNA (unknown origin) assessed as increase in thermal stability of DNA structure at 5 uM by FRET melting assay. It is filed as nucleic-acid assay. The essentials:
as §1

Series [13] concerns THP-1. Nature of the series: Cytotoxicity against human THP-1 cells assessed as reduction in cell viability at <50 uM. It counts as toxicity, cell-based. The settings on record: thp-1, 50 µM.
The nature of series [14]: Stabilization of double stranded PEPu24T mut DNA (unknown origin) assessed as inhibition of Taq DNA polymerase activity by measuring reduction in full length DNA product at 6 uM pretreated for 10 mins followed by incubation with dNTPs for 15 mins by PAGE analysis. Particulars: time 25.0 min. In a few lines:
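Non-G4 control template: TET-labelled 25 nt primer (1 μM final) annealed to mutated PEPu24T mut (1.25 μM final) in 100 mM KCl. 40 nM template, Taq buffer pH 8.8, 25 mM MgCl2, 0.05 U Taq. Compound on ice 10 min, then 100 μM dNTPs at 37 °C 15 min. Denaturing PAGE; full-length product as % of no-compound sample.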

The subject of series [15] is Quadruplex DNA. Nature of the series: Stabilization of G4-quadruplex PEPu24T DNA (unknown origin) assessed as inhibition of Taq DNA polymerase activity by measuring reduction in full length DNA product at 1.2 uM pretreated for 10 mins followed by incubation with dNTPs for 15 mins by PAGE analysis. It is filed as nucleic-acid assay. Particulars: time 25.0 min. In a few lines:
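Template made by annealing TET-labelled 25 nt primer (1 μM final) to PEPu24T (1.25 μM final) in 100 mM KCl. Reaction: 40 nM template, Taq buffer pH 8.8 with 50 mM KCl, 25 mM MgCl2, 0.05 U Taq. Compound preincubated on ice 10 min; dNTPs (100 μM) added, 37 °C 15 min. Denaturing 12% urea/formamide PAGE; full-length product expressed as % of no-compound sample; SD of ≥2 independent experiments.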

≈ marks a conversion by molar mass, not a printed value. Calls of active or inactive are those of the source. The rule behind the calls is not given here.

As usually defined, the solubility is how much of the substance goes into solution per volume. A lower solubility goes with little dissolved substance. Broadly, the inhibition is the drop in the measured response relative to a control, in per cent. Turning to `Cc1cc(C)c2nc(Nc3nc(C)cc(C)n3)nc(C)c2c1`, the outcome in series [1], in [2], in [4], in [5], in series [8] and in series [10] was Active. In addition, the outcome in [11] and in [12] was Active. Also, the result in series [3], in series [7] and in series [14] was inactive. In [6], the concentration in solution (solubility) was 134 µM (≈ 39.3 µg/mL). Also, the -TdeltaS in series [9] came out at 3.2 kcal/mol. The Activity entry in series [13] is recorded as “Non-Toxic”. Also, in series [15], the inhibition is 50%.

The values are drawn from ChEMBL document CHEMBL5385911, “Exploring the Dispersion and Electrostatic Components in Arene-Arene Interactions between Ligands and G4 DNA to Develop G4-Ligands” (J Med Chem, 2024).
